Where two headings read alike, the source gives them in different places.
Type: in vivo, human
Conditions: for Glucose intervention needed, subjects: between 2 and 6 hours postdose
Method in brief: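 Randomized crossover: single s.c. pen dose of test or comparator insulin (100 U/mL) at two visits 3–22 days apart. Subjects were hospitalised 12 h and fasted to 6 h. AEs were treatment-emergent if onset was ≤7 days postdose. Hypoglycaemia followed ADA/ISPAD definitions, confirmed by meter PG <56 mg/dL and counted up to the next insulin or 16 h. Glucose was given below 56 mg/dL or at investigator discretion.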

[1] = across the three age groups, 0.2 U/kg s.c. single dose

## insulin aspart [IAsp]
[1]
  Safety and tolerability: safe and well tolerated
  Serious AEs: No serious AEs were observed
  Severe hypoglycemic episodes: No severe hypoglycemic episodes were reported
adults, N = 15, 0.2 U/kg s.c. single dose
  Confirmed hypoglycemic episodes (PG below 56 mg/dL), number: three
adults
  Glucose intervention needed, subjects: three
All age groups
  Glucose intervention needed, subjects: seven
children
  Glucose intervention needed, subjects: three

From paper PMC7383777 (Pediatric Diabetes, 2020)
